≈ marks a conversion by molar mass, not a printed value.
How the values were obtained:
[1] = (§1) Cytotoxicity against human HeLa cells assessed as growth inhibition after 72 hrs by MTT assay; format: cell-based; settings: HeLa cells
[2] = system: HeLa; assay: as §1; format: cell-based; settings: hela, 72 h
[3] = (§2) Cytotoxicity against human PANC1 cells assessed as growth inhibition after 90 hrs by MTT assay; format: cell-based, PANC-1; settings: PANC-1 cells
[4] = system: PANC-1; assay: as §2; format: cell-based; settings: panc-1, 90 h
[5] = (§3) Cytotoxicity against human THP1 cells assessed as growth inhibition after 72 hrs by MTT assay; format: cell-based, THP-1; settings: THP-1 cells
[6] = system: THP-1; assay: as §3; format: cell-based; settings: thp-1, 72 h
[7] = Selectivity index, ratio of GI50 for human PANC1 cells to MIC90 for dormant Mycobacterium bovis BCG ATCC 35734; format: toxicity; settings: PANC-1 cells, read-out: Selectivity Index
[8] = system: Mycobacterium tuberculosis; assay: Antitubercular activity against dormant Mycobacterium tuberculosis H37Ra ATCC 25177 at 3 to 30 ug/ml after 12 days by XTT reduction menadione assay; format: functional; set-up: scale not given: the % may be the effect or the level left
[9] = system: Mycobacterium tuberculosis; assay: Antitubercular activity against active Mycobacterium tuberculosis H37Ra ATCC 25177 infected in human THP1 cells after 8 days by nitrate reductase assay; format: functional; settings: H37Ra ATCC 25177, 192 h
[10] = system: Mycobacterium tuberculosis; assay: Antitubercular activity against dormant Mycobacterium tuberculosis H37Ra ATCC 25177 infected in human THP1 cells after 12 days by nitrate reductase assay; format: functional; settings: H37Ra ATCC 25177, 288 h
[11] = system: Mycobacterium tuberculosis; assay: Antitubercular activity against active Mycobacterium tuberculosis H37Ra ATCC 25177 after 8 days by XTT reduction menadione assay; format: functional; settings: H37Ra ATCC 25177, 192 h
Method in brief: (§4)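 H37Ra was tested by microdilution in 96-well plates, at 30–0.001 μg/mL in one-third dilutions. Each plate carried a rifampicin and isoniazid dilution series as positive controls. Growth was scored by XTT reduction menadione assay (XRMA) and cross-checked by a final absorbance reading at 600 nm.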

[12] = system: Mycobacterium tuberculosis; assay: Antitubercular activity against dormant Mycobacterium tuberculosis H37Ra ATCC 25177 after 12 days by XTT reduction menadione assay; format: functional; settings: H37Ra ATCC 25177, 288 h; method in brief: as §4
[13] = Selectivity index, ratio of GI50 for human PANC1 cells to MIC90 for active Mycobacterium bovis BCG ATCC 35734; format: toxicity; settings: PANC-1 cells, read-out: Selectivity Index
[14] = Selectivity index, ratio of GI50 for human THP1 cells to MIC90 for active Mycobacterium tuberculosis H37Ra ATCC 25177; format: toxicity; settings: THP-1 cells, read-out: Selectivity Index
[15] = Selectivity index, ratio of GI50 for human THP1 cells to MIC90 for dormant Mycobacterium tuberculosis H37Ra ATCC 25177; format: toxicity; settings: THP-1 cells, read-out: Selectivity Index
[16] = Selectivity index, ratio of GI50 for human THP1 cells to MIC90 for active Mycobacterium bovis BCG ATCC 35734; format: toxicity; settings: THP-1 cells, read-out: Selectivity Index
[17] = Selectivity index, ratio of GI50 for human THP1 cells to MIC90 for dormant Mycobacterium bovis BCG ATCC 35734; format: toxicity; settings: THP-1 cells, read-out: Selectivity Index
[18] = Selectivity index, ratio of GI50 for human HeLa cells to MIC90 for active Mycobacterium bovis BCG ATCC 35734; format: toxicity; settings: read-out: Selectivity Index
[19] = Selectivity index, ratio of GI50 for human HeLa cells to MIC90 for dormant Mycobacterium bovis BCG ATCC 35734; format: toxicity; settings: read-out: Selectivity Index
[20] = Antioxidant activity assessed as DPPH radical scavenging activity after 30 mins by spectrophotometric method; format: functional

Row | SMILES | GI50 at 72 h [1] [µg/mL] | GI90 [2] [µg/mL] | GI50 at 90 h [3] [µg/mL] | GI90 [4] [µg/mL] | GI50 at 72 h [5] [µg/mL] | GI90 [6] [µg/mL] | selectivity ratio [7] | Activity [8] [%] | MIC90 [9] [µg/mL] | MIC90 [10] [µg/mL] | MIC90 [11] [µg/mL] | MIC90 [12] [µg/mL] | selectivity ratio [13] | selectivity ratio [14] | selectivity ratio [15] | selectivity ratio [16] | selectivity ratio [17] | selectivity ratio [18] | selectivity ratio [19] | EC50 [20] [µg/mL]
1 | Cc1ccc(O)c(C(=O)CC(=O)c2cc3ccccc3s2)c1 | 7.12 (≈ 22.9 µM) | > 30 | 15.8 (≈ 51 µM) | > 30 | > 100 | > 100 | > 10 | – | – | – | – | – | – | – | – | – | – | – | – | –
2 | O=C(CC(=O)c1ccccc1O)c1cc2ccccc2s1 | 7.86 (≈ 26.5 µM) | > 30 | 7.77 (≈ 26.2 µM) | > 30 | > 100 | > 100 | – | >92 | 2.96 (≈ 9.99 µM) | 1.82 (≈ 6.14 µM) | 25.2 (≈ 84.9 µM) | 2.05 (≈ 6.92 µM) | – | – | – | – | – | – | – | –
3 | O=C(CC(=O)c1cc(Cl)ccc1O)c1cc2ccccc2s1 | 4.42 (≈ 13.4 µM) | 8.24 (≈ 24.9 µM) | 8.44 (≈ 25.5 µM) | 26.03 (≈ 78.7 µM) | 7.48 (≈ 22.6 µM) | > 30 | – | >92 | 2.83 (≈ 8.56 µM) | 0.91 (≈ 2.75 µM) | 3.29 (≈ 9.95 µM) | 2.79 (≈ 8.43 µM) | – | – | – | – | – | – | – | –
4 | O=C(CC(=O)c1cc(Br)ccc1O)c1cc2ccccc2s1 | 6.75 (≈ 18 µM) | 20.28 (≈ 54 µM) | 18.3 (≈ 48.8 µM) | > 30 | > 100 | > 100 | > 10 | >92 | 4.94 (≈ 13.2 µM) | 3.91 (≈ 10.4 µM) | 2.87 (≈ 7.65 µM) | 2.63 (≈ 7.01 µM) | > 10 | – | – | – | – | – | – | –
5 | CC(=O)O[C@H]1C(=O)[C@@]2(C)[C@H]([C@H](OC(=O)c3ccccc3)[C@]3(O)C[C@H](OC(=O)[C@H](O)[C@@H](NC(=O)c4ccccc4)c4ccccc4)C(C)=C1C3(C)C)[C@]1(OC(C)=O)CO[C@@H]1C[C@@H]2O [PACLITAXEL] | 0.004 (≈ 0.00468 µM) | 0.075 (≈ 0.0878 µM) | 0.127 (≈ 0.149 µM) | 5.715 (≈ 6.69 µM) | 0.133 (≈ 0.156 µM) | 5.81 (≈ 6.8 µM) | – | – | – | – | – | – | – | – | – | – | – | – | – | –
6 | CO[C@H]1/C=C/O[C@@]2(C)Oc3c(C)c(O)c4c(O)c(c(/C=N/N5CCN(C)CC5)c(O)c4c3C2=O)NC(=O)/C(C)=C\C=C\[C@H](C)[C@H](O)[C@@H](C)[C@@H](O)[C@@H](C)[C@H](OC(C)=O)[C@@H]1C [RIFAMPIN] | – | – | – | – | – | – | – | – | 0.5 (≈ 0.608 µM) | 0.8 (≈ 0.972 µM) | 0.048 (≈ 0.0583 µM) | 0.043 (≈ 0.0523 µM) | – | – | – | – | – | – | – | –
7 | O=C(CC(=O)c1cc(Cl)cc(Cl)c1O)c1cc2ccccc2s1 | > 100 | > 100 | 26.2 (≈ 71.8 µM) | > 30 | > 100 | > 100 | > 10 | – | – | – | – | – | – | – | – | – | – | – | – | –
8 | NNC(=O)c1ccncc1 [ISONIAZID] | – | – | – | – | – | – | – | – | 0.05 (≈ 0.365 µM) | 0.075 (≈ 0.547 µM) | 0.074 (≈ 0.54 µM) | 0.075 (≈ 0.547 µM) | – | – | – | – | – | – | – | –
9 | Cc1cc2oc(-c3cc4ccccc4s3)cc(=O)c2cc1Cl | 21.2 (≈ 64.9 µM) | > 30 | > 100 | > 100 | > 100 | > 100 | – | – | 7.67 (≈ 23.5 µM) | 2.18 (≈ 6.67 µM) | 25.4 (≈ 77.6 µM) | 24.3 (≈ 74.5 µM) | – | > 30 | > 30 | > 30 | > 30 | > 35 | > 35 | –
10 | Cc1cc(O)c(C(=O)CC(=O)c2cc3ccccc3s2)cc1Cl | > 100 | > 100 | 20.4 (≈ 59 µM) | > 30 | > 100 | > 100 | – | – | – | – | – | – | – | – | – | > 22 | > 22 | – | – | –
11 | Cc1ccc(C(=O)CC(=O)c2cc3ccccc3s2)c(O)c1 | 23.1 (≈ 74.5 µM) | > 30 | 9.24 (≈ 29.8 µM) | > 30 | > 100 | > 100 | – | >92 | 25.8 (≈ 83.3 µM) | 2.61 (≈ 8.41 µM) | 5.45 (≈ 17.6 µM) | 4.41 (≈ 14.2 µM) | – | – | – | – | – | > 13 | > 13 | 20 (≈ 64.4 µM)
12 | Cc1ccc2oc(-c3cc4ccccc4s3)cc(=O)c2c1 | 15.6 (≈ 53.2 µM) | 27.8 (≈ 95.1 µM) | 12.9 (≈ 44 µM) | 29.75 (≈ 102 µM) | > 100 | > 100 | > 20 | – | 8.39 (≈ 28.7 µM) | 2.76 (≈ 9.44 µM) | 28.9 (≈ 98.7 µM) | 30 (≈ 103 µM) | > 20 | – | – | > 22 | > 22 | > 20 | > 20 | –
